Assay results from publication PMC4085996 (ChemMedChem, 2014).
Several values for one entry are separate records, joined by “and”; a condition that tells them apart may be missing. Equal values may be shown once. Read-outs that look alike come from different tables or passages of the source.

Columns and labels:
[1] = test system: HIV-1 RT multidrug-resistant (RTMDR) viral strain; details: read-out: EC50 RTMDR (prior studies); same assays for leads and drugs; cited from earlier work
[2] = test system: HIV-1 NL4-3 (wild-type) virus; assay: microbe, parasite or virus in culture; type: cell-based
[3] = test system: HIV-1 IIIB (wt); assay: HIV-1 infection assay using MT-2 cells; type: cell-based
Method in brief: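 MT-2 cells (10^4/well) infected overnight with 100 TCID50 HIV-1 IIIB in RPMI 1640 plus 10% FBS, with or without graded concentrations of test compound. Medium then replaced with compound-free medium. On day 4 post-infection, supernatants mixed with equal volume 5% Triton X-100 and p24 antigen quantified by ELISA. EC50 calculated from percent inhibition of p24 production.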

[4] = CytoTox-Glo cytotoxicity assay; type: cell-based; details: human, TZM-bl cells
Method in brief: (§1)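 Run alongside the antiviral assays. TZM-bl cells were cultured for one day with graded concentrations of test compound. Percent viable cells was determined with the CytoTox-Glo kit according to the manufacturer's protocol.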

[5] = Microsomal stability assay; type: in vitro ADME; details: 1 μM compound, 0.1 mg/mL human liver microsomes, 37 °C
[6] = test system: HIV-1 RTMDR (RT L74V, M41L, V106A, T215Y); type: cell-based; details: TZM-bl cells; for Resistance fold change RTMDR: versus NL4-3(wt); for EC50: read-out: EC50 RTMDR
[7] = test system: HIV-1 NL4-3 K101E mutant; type: cell-based; details: TZM-bl cells; for Resistance fold change K101E: versus NL4-3(wt); for EC50: read-out: EC50 K101E
[8] = test system: HIV-1 NL4-3 E138K mutant; type: cell-based; details: TZM-bl cells; for Resistance fold change E138K: versus NL4-3(wt); for EC50: read-out: EC50 E138K
[9] = test system: TZM-bl cells; assay: CytoTox-Glo cytotoxicity assay; type: cell-based; details: one day, average of two independent tests
Method in brief: as §1

[10] = Aqueous solubility measurement; type: physicochemical; details: triplicate; for Aqueous solubility pH 2.0: pH 2.0, HPLC method; for Aqueous solubility pH 7.4: pH 7.4, HPLC method
[11] = Log P measurement; type: physicochemical; details: measured at pH7.4 by HPLC method, triplicate
[12] = test system: HIV-1 A17 (K103N and Y181C); type: cell-based; details: MT-2 cells; for Resistance fold change A17: versus IIIB (wt); for EC50: read-out: EC50 A17
[13] = test system: HIV-1 wild-type and resistant viral strains with RTMDR, K101E or E138K mutation; assay: Text summary: antiviral potency over wild-type and resistant strains; type: cell-based
[14] = read-out: EC50 (NL4-3 infection of TZM-bl cells), mean ± SD, at least three independent experiments
[15] = read-out: EC50 NL4-3(wt), TZM-bl cells, Table 2
[16] = read-out: EC50 IIIB (wt), MT-2 cells

Compound: Cc1cc(C#N)cc(C)c1Oc1nc(Nc2ccc(C#N)cc2)nc(N)c1Br [1a, etravirine]
- EC50 [1]: 1 nM

Compound: Cc1cc(/C=C/C#N)cc(C)c1Nc1ccnc(Nc2ccc(C#N)cc2)n1 [1b, rilpivirine, reference compound]
- EC50 ([2]; Human immunodeficiency virus 1, NL43, TZM-bl, read-out: EC50 NL4-3(wt)): 0.44 nM
- EC50 ([3]; Human immunodeficiency virus 1, IIIB, MT2, read-out: EC50 IIIB (wt)): 0.49 nM
- CC50 at 1 day [4]: 19400 nM
- HLM t1/2 [5]: 39.52 min
- EC50 [1]: 0.49 nM

Compound: N#Cc1ccc(Nc2nc(Oc3c(F)cccc3F)ccc2N)cc1 [6a, N^2-(4′-Cyanophenyl)amino-6-(2”,6”-difluoro)phenoxypyridin-3-amine]
- EC50 [2, 14]: 6.78 ± 1.18 nM
- EC50 [2, 15]: 6.78 nM
- Resistance fold change RTMDR [6]: 0.52
- EC50 [6]: 3.55 nM
- Resistance fold change K101E [7]: 7.82
- EC50 [7]: 53 nM
- Resistance fold change E138K [8]: 4.3
- EC50 [8]: > 29 nM
- CC50 [9]: 19200 nM
- HLM t1/2 [5]: 44.01 min
- Aqueous solubility pH 2.0 [10]: 8.42 μg/mL
- Aqueous solubility pH 7.4 [10]: 1.58 μg/mL
- log P [11]: >5

Compound: N#Cc1ccc(Nc2nc(Oc3c(F)cc(Br)cc3F)ccc2N)cc1 [6b]
- EC50 [2, 14]: 7.43 ± 1.1 nM
- CC50 [9]: > 9590 nM

Compound: N#Cc1ccc(Nc2nc(Oc3c(F)cc(CO)cc3F)ccc2N)cc1 [6c, N^2-(4′-Cyanophenyl)amino-6-(2”,6”-difluoro-4”-hydroxymethyl)phenoxypyridine-3-amine]
- EC50 [2, 14]: 57.1 ± 9.2 nM
- CC50 [9]: > 27200 nM

Compound: CC(=O)OCc1cc(F)c(Oc2ccc(N)c(Nc3ccc(C#N)cc3)n2)c(F)c1 [6d, N^2-(4′-Cyanophenyl)amino-6-(2”,6”-difluoro-4”-acetoxymethyl)phenoxypyridin-3-amine]
- EC50 [2, 14]: 290 ± 46 nM

Compound: N#Cc1ccc(Nc2nc(Oc3c(F)cc(C=NO)cc3F)ccc2N)cc1 [6e, N^2-(4′-Cyanophenyl)amino-6-(2”,6”-difluoro-4”-(hydroxyimino)methyl)phenoxy pyridin-3-amine]
- EC50 [2, 14]: 261 ± 55.1 nM
- CC50 [9]: > 26200 nM

Compound: N#Cc1ccc(Nc2nc(Oc3c(F)cc(C#N)cc3F)ccc2N)cc1 [6f, N^2-(4′-Cyanophenyl)amino-6-(2”,6”-difluoro-4”-cyano)phenoxypyridin-3-amine]
- EC50 [2, 14]: 5.16 ± 1.57 nM
- CC50 [9]: > 9390 nM

Compound: N#C/C=C/c1cc(F)c(Oc2ccc(N)c(Nc3ccc(C#N)cc3)n2)c(F)c1 [6g, (E)-N^2-(4′-Cyanophenyl)amino-6-(4”-cyanovinyl-2”,6”-difluoro)phenoxypyridin-3-amine]
- EC50 [2, 14]: 0.75 ± 0.18 nM
- EC50 [2, 15]: 0.75 nM
- Resistance fold change RTMDR [6]: 46.3
- EC50 [6]: 34.7 nM
- Resistance fold change K101E [7]: 9.6
- EC50 [7]: 7.2 nM
- Resistance fold change E138K [8]: 10.3
- EC50 [8]: 7.71 nM
- EC50 [3, 16]: 1.11 nM
- Resistance fold change A17 [12]: > 450
- EC50 [12]: > 500 nM
- CC50 [9]: 11000 nM
- HLM t1/2 [5]: 76.46 min
- Aqueous solubility pH 2.0 [10]: 1.27 μg/mL
- Aqueous solubility pH 7.4 [10]: 0.72 μg/mL
- log P [11]: 3.48

Compound: N#C/C(=C\c1cc(F)c(Oc2ccc(N)c(Nc3ccc(C#N)cc3)n2)c(F)c1)C(N)=O [6h, (E)-6-[4”-(3-Amino-2-cyano-3-oxoprop-1-enyl)-2”,6”-difluoro]phenoxy-N^2-(4′-cyanophenyl)pyridin-2,3-diamine]
- EC50 [2, 14]: 370 ± 59 nM
- CC50 [9]: 15800 nM

Compound: CC(=O)CCc1cc(F)c(Oc2ccc(N)c(Nc3ccc(C#N)cc3)n2)c(F)c1 [6i, N^2-(4′-Cyanophenyl)amino-6-(2”,6”-difluoro-4”-(3-oxobutyl)phenoxy)pyridin-3-amine]
- EC50 [2, 14]: 4.66 ± 0.95 nM
- CC50 [9]: > 9800 nM

Compound: CCCOC(=O)c1cc(F)c(Oc2ccc(N)c(Nc3ccc(C#N)cc3)n2)c(F)c1 [6j, N^2-(4′-Cyanophenyl)amino-6-(2”,6”-difluoro-4”-propylcarbmethoxy)phenoxypyr idin-3-amine]
- EC50 [2, 14]: 99 ± 19 nM
- CC50 [9]: 15300 nM

Compound: N#Cc1ccc(Nc2nc(Oc3c(F)cc(/C=C/C(N)=O)cc3F)ccc2N)cc1 [6k, (E)-N^2-(4′-Cyanophenyl)amino-6-(2”,6”-difluoro-4”-(2-carbamoyl)vinyl)phenoxy pyridin-3-amine]
- EC50 [2, 14]: 614 ± 118 nM
- CC50 [9]: > 24600 nM

Compound: N#CCCc1cc(F)c(Oc2ccc(N)c(Nc3ccc(C#N)cc3)n2)c(F)c1 [6l, 6-(4”-(2-Cyanoethyl)-2”,6”-difluoro)phenoxy-N^2-(4′-cyanophenyl)aminopyridin-3-amine]
- EC50 [2, 14]: 2.81 ± 0.59 nM
- CC50 [9]: > 10200 nM

Compound: N#Cc1ccc(Nc2nc(Oc3c(F)cc(CCCO)cc3F)ccc2N)cc1 [6n, N^2-(4′-Cyanophenyl)amino-6-(2”,6”-difluoro-4”-(3-hydroxypropyl)phenoxy) pyridin-3-amine]
- EC50 [2, 14]: 48 ± 9.8 nM
- CC50 [9]: > 25200 nM

Compound: N#Cc1ccc(Nc2nc(Oc3c(Br)cc(C#N)cc3Br)ccc2N)cc1 [8a, 6-(4”-Cyano-2”,6”-dibromo)phenoxy-N^2-(4′-cyanophenyl)pyridin-2,3-diamine]
- EC50 [2, 14]: 0.99 nM and 0.93 nM
- EC50 [2, 15]: 0.93 nM
- Resistance fold change RTMDR [6]: 2.6
- EC50 [6]: 2.47 nM
- Resistance fold change K101E [7]: 3.3
- EC50 [7]: 3.09 nM
- Resistance fold change E138K [8]: 5.8
- EC50 [8]: 5.44 nM
- EC50 [3, 16]: 12.4 nM
- Resistance fold change A17 [12]: 30.8
- EC50 [12]: 384 nM
- CC50 [9]: 13200 nM
- HLM t1/2 [5]: 41.66 min
- Aqueous solubility pH 2.0 [10]: 0.79 μg/mL
- Aqueous solubility pH 7.4 [10]: 0.72 μg/mL
- log P [11]: 3.30

Compound: N#C/C=C/c1cc(Br)c(Oc2ccc(N)c(Nc3ccc(C#N)cc3)n2)c(Br)c1 [8b, (E)-N^2-(4′-Cyanophenyl)amino-6-(4”-cyanovinyl-2”,6”-dibromo)phenoxypyridin-3-diamine]
- EC50 [2, 14]: 0.33 ± 0.09 nM
- EC50 [2, 15]: 0.33 nM
- Resistance fold change RTMDR [6]: 2.2
- EC50 [6]: 0.74 nM
- Resistance fold change K101E [7]: 23.1
- EC50 [7]: 7.63 nM
- Resistance fold change E138K [8]: 12.4
- EC50 [8]: 4.11 nM
- EC50 [3, 16]: 3.04 nM
- Resistance fold change A17 [12]: 65.7
- EC50 [12]: 200 nM
- CC50 [9]: 8220 nM
- HLM t1/2 [5]: 21.87 min
- Aqueous solubility pH 2.0 [10]: 0.63 μg/mL
- Aqueous solubility pH 7.4 [10]: 0.62 μg/mL
- log P [11]: 3.55

Compound: COc1cc(/C=C/C#N)cc(Br)c1Oc1ccc(N)c(Nc2ccc(C#N)cc2)n1 [8c, (E)-6-(2”-Bromo-4”-cyanovinyl-6”-methoxy)phenoxy-N^2-(4′-cyanophenyl) pyridin-2,3-diamine]
- EC50 [2, 14]: 3.25 ± 0.89 nM
- EC50 [2, 15]: 3.25 nM
- Resistance fold change RTMDR [6]: 1.1
- EC50 [6]: 3.46 nM
- Resistance fold change K101E [7]: 1.2
- EC50 [7]: 3.9 nM
- Resistance fold change E138K [8]: 2.1
- EC50 [8]: 6.93 nM
- EC50 [3, 16]: 4.53 nM
- Resistance fold change A17 [12]: 18.6
- EC50 [12]: 84.4 nM
- CC50 [9]: 21000 nM
- HLM t1/2 [5]: 54.7 min and 54.71 min
- Aqueous solubility pH 2.0 [10]: 0.82 μg/mL
- Aqueous solubility pH 7.4 [10]: 0.50 μg/mL
- log P [11]: 3.31
- resistance fold change (RFC), range over resistant strains [13]: 1.1–2.1

Compound: N#C/C=C/c1cc(Cl)c(Oc2ccc(N)c(Nc3ccc(C#N)cc3)n2)c(Cl)c1 [8d, (E)-N^2-(4′-Cyanophenyl)amino-6-(4”-cyanovinyl-2”,6”-dichloro)phenoxypyridin-3-amine]
- EC50 [2, 14]: 8.14 ± 2.49 nM
- CC50 [9]: 10700 nM
- HLM t1/2 [5]: 39.61 min
- Aqueous solubility pH 2.0 [10]: 0.81 μg/mL
- Aqueous solubility pH 7.4 [10]: 0.70 μg/mL
- log P [11]: >5

Compound: COc1cc(/C=C/C#N)ccc1Oc1ccc(N)c(Nc2ccc(C#N)cc2)n1 [8e, (E)-N^2-(4′-Cyanophenyl)amino-6-(2”-methoxy-4”-cyanovinyl)phenoxypyridin-3-amine]
- EC50 [2, 14]: 16.7 ± 4.33 nM
- CC50 [9]: > 20600 nM

Compound: N^2-(4′-Cyanophenyl)amino-6-(4”-(2-cyano)propylcarbamoyl-2”,6”-difluoro)phen oxypyridin-3-amine [6m]
- EC50 [2, 14]: 350 ± 52 nM
- CC50 [9]: 15100 nM
